{"source": "ChEMBL document CHEMBL3997791", "about": "“Nanomolar-Potency Aminophenyl-1,3,5-triazine Activators of the Cystic Fibrosis Transmembrane Conductance Regulator (CFTR) Chloride Channel for Prosecretory Therapy of Dry Eye Diseases” (J Med Chem, 2017)", "key": {"[1]": {"assay": "Metabolic stability in rat hepatic microsomes assessed as parent compound remaining at 5 uM after 15 mins in presence of NADPH by LC-MS analysis", "assay_type": "ADME, Microsome", "details": "liver microsomes, read-out: Stability", "summary_of_the_method": "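Compound at 5 μM incubated at 37 °C with rat liver microsomes (1 mg/mL) in potassium phosphate buffer with 1 mM NADPH; quenched with ice-cold EtOAc, centrifuged, supernatant analysed by LC/MS (C18, water/acetonitrile with 0.1% formic acid gradient, UV 254 nm) for parent remaining; mean ± SEM, n = 3.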"}, "Mus musculus [2]": {"tested_on": "Mus musculus", "assay": "Induction of tear secretion in mouse at 250 pmol administered as single topical dose up to 8 hrs by phenol red thread test", "assay_type": "functional", "summary_of_the_method": "(§1)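 Mice 8–12 weeks (25–35 g); single ocular dose of 250 pmol (100 μM) in 2.5 μL vehicle (0.3% CMC in Ringer's), both eyes treated identically, vehicle control. Tear volume by phenol red thread, 10 s in lateral canthus under isoflurane, before and at set times after dosing. 5 mice, 10 eyes per condition; two-way ANOVA with Dunnett test.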"}, "[3]": {"assay": "Chemical stability in opthalmic vehicle containing 0.3% CMC in Ringer's solution at 100 uM up to 24 hrs at 40 degC by LC-MS analysis", "assay_type": "physicochemical", "summary_of_the_method": "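Compound dissolved at 100 μM in ophthalmic vehicle (0.3% CMC in Ringer's solution), held 24 h at 40 °C; chemical integrity checked by LC/MS.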"}, "Mus musculus [4]": {"tested_on": "Mus musculus", "assay": "Induction of tear secretion in mouse at 250 pmol administered as single topical dose after 12 to 24 hrs by phenol red thread test", "assay_type": "functional", "summary_of_the_method": "as §1"}, "[5]": {"molecular_target": "Cystic fibrosis transmembrane conductance regulator (Homo sapiens, UniProt P13569)", "sequence (P13569 whole entry, looked up)": "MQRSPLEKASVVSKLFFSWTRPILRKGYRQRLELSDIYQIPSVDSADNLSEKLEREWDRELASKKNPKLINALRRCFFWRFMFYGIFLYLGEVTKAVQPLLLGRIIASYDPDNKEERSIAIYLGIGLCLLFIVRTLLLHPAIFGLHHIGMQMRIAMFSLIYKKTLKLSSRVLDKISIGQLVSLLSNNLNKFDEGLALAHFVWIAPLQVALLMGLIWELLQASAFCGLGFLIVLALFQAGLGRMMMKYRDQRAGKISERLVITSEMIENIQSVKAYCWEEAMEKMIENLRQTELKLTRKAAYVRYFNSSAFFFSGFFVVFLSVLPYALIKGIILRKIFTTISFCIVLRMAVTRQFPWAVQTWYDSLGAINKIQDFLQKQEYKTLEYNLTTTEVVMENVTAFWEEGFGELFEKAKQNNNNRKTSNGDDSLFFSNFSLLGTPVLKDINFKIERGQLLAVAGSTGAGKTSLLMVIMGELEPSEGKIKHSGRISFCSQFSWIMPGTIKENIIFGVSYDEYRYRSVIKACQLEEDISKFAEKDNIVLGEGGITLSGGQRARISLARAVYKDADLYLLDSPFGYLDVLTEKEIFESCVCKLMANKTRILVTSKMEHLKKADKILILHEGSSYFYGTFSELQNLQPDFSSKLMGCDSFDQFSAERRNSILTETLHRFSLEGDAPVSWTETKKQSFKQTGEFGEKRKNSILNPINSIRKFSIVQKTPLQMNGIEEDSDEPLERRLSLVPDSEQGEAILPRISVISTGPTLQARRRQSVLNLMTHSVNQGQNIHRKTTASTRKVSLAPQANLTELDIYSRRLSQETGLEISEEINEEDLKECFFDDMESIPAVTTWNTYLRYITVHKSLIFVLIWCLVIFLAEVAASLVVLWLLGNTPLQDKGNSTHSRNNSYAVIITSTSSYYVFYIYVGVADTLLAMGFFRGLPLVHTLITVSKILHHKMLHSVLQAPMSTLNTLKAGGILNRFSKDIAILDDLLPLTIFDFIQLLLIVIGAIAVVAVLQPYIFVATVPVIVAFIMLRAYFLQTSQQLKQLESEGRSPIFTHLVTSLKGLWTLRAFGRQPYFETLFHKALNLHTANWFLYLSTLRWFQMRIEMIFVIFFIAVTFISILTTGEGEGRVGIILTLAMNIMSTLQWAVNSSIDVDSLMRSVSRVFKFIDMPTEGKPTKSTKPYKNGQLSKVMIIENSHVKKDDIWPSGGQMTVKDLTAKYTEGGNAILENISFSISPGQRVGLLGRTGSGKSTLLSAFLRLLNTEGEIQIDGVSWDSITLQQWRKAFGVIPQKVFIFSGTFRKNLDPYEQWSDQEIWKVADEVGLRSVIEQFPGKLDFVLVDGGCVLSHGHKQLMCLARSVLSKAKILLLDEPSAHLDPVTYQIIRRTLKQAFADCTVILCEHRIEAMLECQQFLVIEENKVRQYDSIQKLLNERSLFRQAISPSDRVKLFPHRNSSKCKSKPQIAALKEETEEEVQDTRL", "assay": "Activation of CFTR in human primary bronchial epithelial cells assessed as increase in short-circuit current up to 10 uM measured after 10 mins in absence of forskolin by voltage clamp method"}, "Mus musculus [6]": {"tested_on": "Mus musculus", "assay": "Induction of tear secretion in mouse lacking functional CFTR up to 250 pmol administered as single topical dose up to 6 hrs by phenol red thread test", "details": "in vivo, topical_or_ocular", "summary_of_the_method": "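CF mice lacking functional CFTR; single ocular dose of 250 pmol in 2.5 μL ophthalmic vehicle, both eyes, vehicle control. Tear volume by phenol red thread 10 s in lateral canthus under isoflurane, measured before and at timed points after dosing. 5 mice, 10 eyes per condition.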"}}, "note": "The source made the active and inactive calls. No cut-off for these calls is given here."}
{"smiles": "CNc1nc(Nc2ccccc2)nc(OCC(F)(F)C(F)F)n1", "values": [{"measurement": "remaining at […], 5 µM", "setting": "[1]", "result": "< 40", "unit": "%"}, {"measurement": "Activity", "setting": "Mus musculus [2]", "result": "Active"}, {"measurement": "Stability", "setting": "[3]", "result": "Stable"}, {"measurement": "Activity", "setting": "Mus musculus [4]", "result": "inactive"}, {"measurement": "Activity", "setting": "[5]", "result": "inactive"}, {"measurement": "Activity", "setting": "Mus musculus [6]", "result": "Non-Toxic"}]}
